Reference: ChEMBL document CHEMBL1123879, “Synthesis and antiarrhythmic activity of novel 3-alkyl-1-[omega-[4-[(alkylsulfonyl)amino]phenyl]-omega- hydroxyalkyl]-1H-imidazolium salts and related compounds” (J Med Chem, 1987)

How the values were obtained:
Canis familiaris [1] = organism: Canis familiaris; test: (§1) Concentration that causes 20% increase in functional refractory period (FRP) was determined on isolated canine ventricular muscle fibers; design: species or system Canis lupus familiaris, Muscle tissue
Procedure, shortened: (§2)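 Canine right ventricular papillary muscle strips superfused with O2/CO2-gassed saline at 36 ± 0.5 °C. Bipolar electrogram recording. Stimulated at 4× diastolic threshold (2 ms pulses), equilibrated 60 min. FRP measured at 1000 ms cycle length by S2 after every tenth S1 at shortening intervals. Cumulative concentrations; one compound per strip, with vehicle controls. Readout is concentration giving a 20% FRP change, or maximal change; log mean with 90% CI when n > 2.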

Canis familiaris [2] = test: In vivo intraduodenal activity in mongrel dogs was assessed by percent change in heart rate at active dose of 30 mg/kg, administered intradermally; format: functional, Canis lupus familiaris; details: in the assay text read “intraduodenally” for “intradermally”
Procedure, shortened: (§3)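 Healthy dogs (8–20 kg) of either sex, pentobarbital 30 mg/kg iv, ventilated, temperature held at 36 ± 0.5 °C. Compound given intraduodenally as suspension in 0.5% tragacanth. HR, BP and FRP measured at 45 min postdose; second dose if FRP/conduction change below 12%. Active dose means FRP change ≥ 12%; HR and BP given as % change, mean ± SEM.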

Canis familiaris [3] = test: In vivo antiarrhythmic efficacy in a programmed electrical stimulation (PES) model of mongrel dogs expressed as minimum effect dose (iv) at iv dose range of 0.1-10 mg/kg.; format: functional, Canis lupus familiaris, Heart
Procedure, shortened: (§4)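 Mongrel dogs (8–17 kg) with two-stage LAD occlusion 24 h earlier, anesthetized with thiopental 15 mg/kg and ventilated; open chest. PES induces SVT/VF; two control arrhythmias 30 min apart. Compound given as 10-min iv infusion, PES repeated 20 min later, dose escalated while still inducible; noninducibility counts as effective. HR and BP reported as % change at effective dose, mean ± SEM.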

Canis familiaris [4] = test: In vivo intraduodenal activity in mongrel dogs was assessed by percent change in blood pressure at active dose of 30 mg/kg, administered intradermally; format: functional, Canis lupus familiaris, Artery; details: in the assay text read “intraduodenally” for “intradermally”; procedure, shortened: as §3
Canis familiaris [5] = organism: Canis familiaris; test: (§5) Concentration that causes 20% increase in ADP95 (action potential duration at 95% repolarization) was determined on isolated canine cardiac Purkinje fibers; format: functional, Canis lupus familiaris, Purkinje fiber
Procedure, shortened: (§6)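 Canine cardiac Purkinje fibres in gassed physiological saline (95% O2–5% CO2, pH 7.35–7.40) at 36 ± 0.5 °C. Paced at 1.0 Hz with 2 ms pulses at twice diastolic threshold. Intracellular microelectrode recording after up to 1 h of stabilisation; 30 min exposure per concentration; one compound per fibre, with vehicle controls. Readout is concentration giving a 20% change in APD95, or maximal APD95 change; log mean with 90% CI when n > 2.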

Canis familiaris [6] = organism: Canis familiaris; test: Maximum observed change in ADP95 from control value was determined in isolated canine cardiac uM; format: functional, Canis lupus familiaris; procedure, shortened: as §6
Canis familiaris [7] = organism: Canis familiaris; test: Maximum observed change in FRP from control was determined in isolated canine ventricular muscle fibers at a concentration of 100 uM; format: functional, Canis lupus familiaris, Muscle tissue; procedure, shortened: as §2
Canis familiaris [8] = test: In vivo antiarrhythmic efficacy in a programmed electrical stimulation (PES) model of mongrel dogs reported as number of animals effective at dose range of 0.1-10 mg/kg.; format: functional, Canis lupus familiaris, Heart; procedure, shortened: as §4
Canis familiaris [9] = test: In vivo antiarrhythmic efficacy in PES model of mongrel dogs expressed as percent change in blood pressure at iv dose range of 0.1-10 mg/kg.; format: functional, Canis lupus familiaris; details: in the assay text read “1.0-10 mg/kg” for “0.1-10 mg/kg”; procedure, shortened: as §4
Canis familiaris [10] = test: In vivo intraduodenal activity in mongrel dogs was assessed by % change in heart rate (10 mg/kg administered intradermally); format: functional, Canis lupus familiaris; details: in the assay text read “intraduodenally” for “intradermally”; procedure, shortened: as §3
Canis familiaris [11] = organism: Canis familiaris; test: as §5; format: functional; details: Canis lupus familiaris; Purkinje fiber; procedure, shortened: as §6
Canis familiaris [12] = test: In vivo intraduodenal activity in mongrel dogs was assessed by % change in blood pressure (10 mg/kg administered intradermally); format: functional, Canis lupus familiaris, Artery; details: in the assay text read “intraduodenally” for “intradermally”; procedure, shortened: as §3
Canis familiaris [13] = organism: Canis familiaris; test: as §1; details: Canis lupus familiaris; Muscle tissue; procedure, shortened: as §2
Canis familiaris [14] = test: In vivo antiarrhythmic efficacy in a programmed electrical stimulation (PES) model of mongrel dogs expressed as percent change in heart rate at iv dose range of 0.1-10 mg/kg.; format: functional, Canis lupus familiaris; procedure, shortened: as §4
Canis familiaris [15] = organism: Canis familiaris; test: Concentration that causes 20% increase in ADP95 (action potential duration at 95% repolarization) was determined on isolated canine cardiac Purkinje fibers at a dose range of 0.01-10 uM; format: functional, Canis lupus familiaris, Purkinje fiber; procedure, shortened: as §6
Canis familiaris [16] = test: In vivo antiarrhythmic efficacy in a programmed electrical stimulation (PES) model of mongrel dogs expressed as percent change in blood pressure at iv dose range of 0.1-10 mg/kg.; format: functional, Canis lupus familiaris; procedure, shortened: as §4
Canis familiaris [17] = organism: Canis familiaris; test: Concentration that causes 20% increase in ADP95 (action potential duration at 95% repolarization) was determined on isolated canine cardiac Purkinje fibers at a concentration range 0.01-10 uM; format: functional, Canis lupus familiaris, Purkinje fiber; procedure, shortened: as §6

Compound | Activity (Canis familiaris [1]) [µM] | Activity (Canis familiaris [5]) [µM] | Max delta APD95 (Canis familiaris [6]) [%] | Max delta FRP (Canis familiaris [7]) [%] | Heart rate (Canis familiaris [10]) [%] | Blood pressure (Canis familiaris [12]) [%] | Activity (Canis familiaris [13]) | also measured
C[n+]1ccn(CCc2ccc(NS(C)(=O)=O)cc2)c1.[I-] | 10 | 2.6 | 45 | 24 | – | – | – | Heart rate (Canis familiaris [2]): -13%; Min effective dose (Canis familiaris [3]): 6.5; Blood pressure (Canis familiaris [4]): 3%; No. effective (Canis familiaris [8]): 2; Blood pressure (Canis familiaris [9]): 13%
Cc1c(C)[n+](C)c(C)n1CC(O)c1ccc(NS(C)(=O)=O)cc1.[Cl-] (stereo not drawn) | 2.5 | – | 13 | 29 | -12 | 19 | – | Activity (Canis familiaris [11]): Not recorded
CC[n+]1ccn(CC(=O)c2ccc(NS(C)(=O)=O)cc2)c1.[Cl-] | 28.2 | 49.4 | 26 | 26 | – | – | – | –
C[n+]1ccn(CC(=O)c2ccccc2)c1.[Br-] | – | 69 | – | – | – | – | Not recorded | Max delta FRP (Canis familiaris [7]; Canis lupus familiaris, Muscle tissue): Minimal effects
CCCCCCC[n+]1ccn(CC(O)c2ccc(NS(C)(=O)=O)cc2)c1.O=P([O-])(O)O (stereo not drawn) | 9 | 2.8 | 50 | 24 | -10 | 6 | – | –
C[n+]1ccn(CCC(O)c2ccc(NS(C)(=O)=O)cc2)c1.[Cl-] (stereo not drawn) | 100 | – | – | 20 | – | – | – | Activity (Canis familiaris [11]): Not recorded; Max delta APD95 (Canis familiaris [6]; Canis lupus familiaris): Minimal effects
CC(C)[n+]1ccn(CC(O)c2ccc(NS(C)(=O)=O)cc2)c1 (stereo not drawn) | – | – | – | – | – | – | Not recorded | Activity (Canis familiaris [11]): Not recorded; Max delta APD95 (Canis familiaris [6]; Canis lupus familiaris): Minimal effects
CCCCCCC[N+](CC)(CC)CCCCc1ccc(Cl)cc1.O=P([O-])(O)O [CLOFILIUM PHOSPHATE] | – | – | 39 | 7 | -18 | -4 | Not recorded | Heart rate (Canis familiaris [14]): -12%; Activity (Canis familiaris [15]): 0.26 µM; Min effective dose (Canis familiaris [3]): 0.63; Blood pressure (Canis familiaris [16]): 2%; No. effective (Canis familiaris [8]): 7
C[n+]1ccn(C[C@@H](O)c2ccc(NS(C)(=O)=O)cc2)c1.[Cl-] | 7.5 | 0.7 | 74 | 31 | – | – | – | –
CCCCCCC[n+]1ccn(CC(=O)c2ccc(NS(C)(=O)=O)cc2)c1.[Br-] | – | – | 21 | 14 | – | – | Not recorded | Activity (Canis familiaris [17]): 9 µM
CCS(=O)(=O)Nc1ccc(C(O)Cn2cc[n+](C)c2)cc1.[Cl-] (stereo not drawn) | 14.5 | 30 | 27 | 27 | – | – | – | –
C[n+]1ccn(CCC(=O)c2ccc(NS(C)(=O)=O)cc2)c1.[Cl-] | 17.8 | 38.3 | 26 | 29 | -2 | 6 | – | –
